Compound activity as filed in PubChem BioAssay.
HIV Env fusion: HIV envelope-mediated fusion inhibition | HeLa-JRFL Env/CEM21 cell fusion, luciferase | inhibition, % at 12.3 µM | 360,000 tested, 1.1% active;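 active = mean replicate inhibition score of at least 50 and every replicate individually at or above 50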;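 also: 0% = plate neutral controls and 100% = maraviroc near 300 nM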
miR-122 sensor: blocks miR-122 activity in Huh7 sensor cells. Huh7 miR-122 Renilla luciferase sensor, 48 h; neutral wells = 0, positive control = 100. activation (reporter increase), % at 12.5 µM. 340,000 tested, 0.3% active;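 active = mean replicate activation score at least 90 and every replicate individually at or above 90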;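 also: higher luciferase means less miR-122 activity so hits act as miR-122 inhibitors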
Vif inh: inhibitors of HIV Vif | HEK293T cells, Vif self-association by quenched fluorescence, imaging, 24 h | inhibition, % at 7.49 µM | 340,000 tested, 0.35% active | AID 602346; in the data active = inhibition above about 50%, passing the limit was not always enough
Ecoli rRNA inh: inhibits bacterial ribosomal RNA function over humanized ribosomes | 350,000 tested, 1.6% active | GFP signal change (wild-type ribosome), % (concentration not given with the values) | AID 720706 | E. coli WT GFP vs humanized-ribosome RFP mutants, fluorescence, 24 h; hits give low values; DMSO median 0, no signal -100;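 active = significant combined selectivity score with lowered wild-type GFP, culture density cut under 30%, mutant RFP and density less affected; inactive = any of these conditions unmet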
FN deposition inh: fibronectin deposition inhibition. 350,000 tested, 0.086% active. inhibition, % at 12.6 µM. AH1F fibroblasts, Alexa488-fibronectin deposition fluorescence, overnight;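 active = mean inhibition across replicates of 30% or more, regardless of how many single replicates reach that level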;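 also: positive control wells lacked labelled fibronectin entirely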
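test system = AH1F fibroblasts assembling fluorescent fibronectin matrix | quantity = 10000 AH1F cells per well | buffer or medium = DMEM plus 2% serum, read in PBS | doses = single dose, pinned | incubation = 1 h cell attachment, overnight exposure to compound and label | detection = fluorescence at 485 nm excitation, 525 nm emission | read-out basis = inhibition from reduced deposited-fibronectin fluorescence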
S100A4 MyoIIA: blocks human S100A4 binding to myosin IIA peptide; P26447; S100A4/TAMRA-MyoIIA peptide fluorescence polarization; inhibition, % at 10.7 µM; 360,000 tested, 0.14% active; AID 652163;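 active = mean inhibition of at least 70% across replicates, with every replicate also reaching that level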
Target sequence (P26447 whole entry, looked up): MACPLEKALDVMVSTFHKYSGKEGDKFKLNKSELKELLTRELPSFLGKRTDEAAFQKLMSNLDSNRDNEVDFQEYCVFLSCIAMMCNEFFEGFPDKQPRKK
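Compound dosing: one dose per compound; test system: human S100A4 monomer with TAMRA-labelled myosin IIA peptide; probe or stimulus: TAMRA-labelled myosin IIA heavy-chain peptide probe, 5 nM; medium: HEPES buffer with Ca2+, pH 7.2; schedule: 5 min incubation before reading; benchmarks: neutral control DMSO, positive control TFP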
The depositor's hits bear a star; . = no result shown; [ ] = another dose, or the depositor's remark. In the library only some 2.6% were active in any assay of this set; here they are far more common.

SMILES	HIV Env fusion	miR-122 sensor	Vif inh	Ecoli rRNA inh	FN deposition inh	S100A4 MyoIIA
O=[N+]([O-])c1ccc2c(c1)CO[C@@]21O[C@H](CCO)C[C@H](O)[C@H]1O	60*	-3	-2	17	-5	5
Cc1c(C(=O)NNc2c(Cl)cccc2Cl)n(C)oc1=O	21	.	3	-22*	-5	-6
C[C@@H]1CN([C@@H](C)CO)C(=O)c2cc(NC(=O)NC3CCCCC3)ccc2O[C@@H](C)CCCCO[C@H]1CN(C)CC1CCCCC1	7[16.7 µM]	14[16.7 µM]	.	1	9	.
C[C@@H]1CN([C@H](C)CO)C(=O)c2cccc(NC(=O)c3cnccn3)c2O[C@@H]1CN(C)C(=O)NC1CCCCC1	-2[16.7 µM]	8[16.7 µM]	.	-2	5	.
Cc1cc(C)cc(NC(=O)C2C3C=CC(O3)C2C(=O)O)c1 (stereo unspecified)	-5	-3	51*	1	1	-10
C[C@H](CO)N1C[C@H](C)[C@H](CN(C)S(=O)(=O)c2cccs2)Oc2ccc(NC(=O)Cc3cn(C)c4ccccc34)cc2CC1=O	96*[16.7 µM]	5[16.7 µM]	.	-1	1	23
CCCCn1nc2cc(C(=O)NCCc3ccc(C)cc3)ccc2c1OCC	2	0	-1	-38*	-17	-3
CCOc1ccccc1NC(=O)N1CCC(c2nc3ccccc3[nH]2)CC1	12	-2	-6	.	.	.
CC(C)NC(=O)Nc1ccc2c(c1)C(=O)N([C@@H](C)CO)C[C@H](C)[C@@H](CN(C)Cc1ccc(C(F)(F)F)cc1)OCCCC[C@H](C)O2	-11[16.7 µM]	-1[16.7 µM]	.	0	2	-1
COc1ccc2c3c([nH]c2c1)[C@H](CO)N(Cc1ccccc1)CC31CN(S(=O)(=O)c2ccc(C)cc2)C1	.	.	.	3	.	13
COc1cc(C)c(NC(=S)Nc2ccc(Cl)c(Cl)c2)cc1OC	9	.	-5	-28*	-12	-2
CC(/C=N/NC(=O)c1cc(-c2ccc(C)s2)[nH]n1)=C\c1ccccc1	-7	.	2	-2	12	-1
Fc1ccc(NC(=S)Nc2cccc(Cl)c2)cc1	15	.	-2	.	-8	.
COc1ccc(N2CCN(C(=O)c3ccc(NS(=O)(=O)c4ccc(F)cc4)cc3)CC2)cc1	5	16	17	.	-1	.
COCC(=O)Nc1ccc2c(c1)C(=O)N(C)[C@@H]1CC[C@@H](CC(=O)N3CCc4ccccc4C3)O[C@@H]1CO2	10[16.7 µM]	5[16.7 µM]	.	-1	2	60
Cc1oc2c(c1C(=O)c1ccccc1)C(=O)C(=O)c1ccccc1-2	.	5	2	.	.	.
CC=Cc1ccc2n(c1=O)C[C@@H]1[C@@H](CO)[C@H](C(=O)NCCc3ccncc3)N(Cc3cncnc3)[C@H]21 (mixture of isomers)	.	7[16.7 µM]	.	-1	.	-4
Cc1ccc(S(=O)(=O)N[C@H]2CC[C@@H](CC(=O)N3CCN(c4ccccc4)CC3)O[C@H]2CO)cc1	15[16.7 µM]	.	.	-7	.	9
Cc1ccc(-c2cc(-c3n[nH]c(=S)o3)c3ccccc3n2)cc1	6	.	-3	-18*	-4	-4
C[C@H]1CN([C@@H](C)CO)C(=O)c2ccccc2-c2ccccc2CO[C@@H]1CN(C)C(=O)Nc1ccc2c(c1)OCO2	.	.	.	-2	12	.
O=C(NCc1cccc(F)c1)[C@@H]1[C@@H](CO)[C@@H]2Cn3c(ccc(-c4cccnc4)c3=O)[C@H]1N2CC1CC1	67*[16.7 µM]	.	.	0	.	1
C[C@H](CO)N1C[C@H](C)[C@H](CN(C)Cc2ccccc2)OCCCC[C@H](C)Oc2ccc(NC(=O)Nc3ccccc3)cc2C1=O	75*[16.7 µM]	8[16.7 µM]	.	2	5	-10
Cc1cc2c(c(=O)o1)C(CCC1CCCCC1)C(C#N)=C(N)O2 (stereo unspecified)	2	-8	10	-21*	-10	-18
CCC(=O)N1C[C@@H](C)[C@@H](OC)CN(C)C(=O)c2cc(NC(=O)NC(C)C)ccc2OC[C@H]1C	.	4[16.7 µM]	.	-4	-5	0
CCCC(O)(CCC)C(=O)NN(C(=O)CCl)c1ccccc1	85*	.	0	-2	-3	-3
CCCC(=O)Nc1ccc2c(c1)C(=O)N(C)C[C@@H](OC)[C@@H](C)CN(Cc1nccs1)[C@@H](C)CO2	58*[16.7 µM]	.	.	-4	14	-4
COc1cccc(CNC(=O)[C@@H]2[C@@H](CO)[C@@H]3Cn4c(ccc(-c5ccncc5)c4=O)[C@@H]3N2C)c1	.	.	.	2	.	-6
CC1CCN(c2ccc(-c3cccc(NC(=O)C(F)(F)F)c3)nn2)CC1	80*	-5	-9	2	6	-1
C[C@H](CO)N1C[C@H](C)[C@@H](CN(C)C(=O)c2ccccc2)OCCCC[C@H](C)Oc2ccc(N(C)C)cc2C1=O	-16[16.7 µM]	-2[16.7 µM]	.	-3	.	.
